Test results as given in ChEMBL document CHEMBL3228001, “Rigid congeners of dopamine based on octahydrobenzo[f]quinoline: peripheral and central effects” (1979).
Where a name gives a salt, the structure may show the parent alone. Active and inactive are the calls of the source.

Key:
Rattus norvegicus [1] = assay: Dopaminergic activity in Sprague-Dawley rat assessed as hyperactivity behavior administered into nucleus caudate-putamen measured up to 25 ug from 30 to 45 mins to persisted up to 3 hrs; assay type: functional, organism-based
Summary of the method: (§1)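 Male Sprague-Dawley rats (250 ± 26 g) had guide cannulae implanted for bilateral injection into caudate-putamen and nucleus accumbens, and were used 10–14 days later. Nialamide 100 mg/kg ip was given 2 h before. Drug in N2-bubbled water (minimal DMF if needed), 1–2 µL over 60 s. Hyperactivity was read as photocell counts/5 min, stereotypy was scored, and cannula sites were checked histologically.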

Rattus norvegicus [2] = assay: Dopaminergic activity in Sprague-Dawley rat assessed as stereotyped behavior characterized by sniffing and biting at up to 10 mg/kg, sc; assay type: functional, organism-based; design: dose 10 mg/kg
Summary of the method: (§2)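 Male Sprague-Dawley rats, groups of 10, were dosed sc in distilled water with 0.1% sodium metabisulfite, with solvent controls. Stereotyped sniffing and biting were scored as for intracerebral tests at 21 ± 2 °C between 08:00 and 18:00 h. Dose range runs from the threshold dose to the dose giving maximal response, in mg/kg sc.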

Mus musculus [3] = assay: Dopaminergic activity in albino mouse assessed as induction of climbing behavior up to 10 mg/kg, sc; assay type: functional, organism-based; design: dose 10 mg/kg
Summary of the method: (§3)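 Male albino mice (20–25 g, N = 10) were dosed sc in water with 0.1% sodium metabisulfite and placed in wire-mesh-lined cages. A mouse counted as climbing when holding the wire with all four paws. Measures: climbing index (% time climbing in the 30 min after the first climb) and maximum single-climb time. Doses run from threshold to maximal response.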

Canis familiaris [4] = assay: Emetic activity in sc dosed dogs assessed as frequency of vomiting for 1 hr relative to apomorphine; assay type: functional, Canis lupus familiaris
Mus musculus [5] = assay: Dopaminergic activity in albino mouse assessed as induction of ipsilateral circling behavior up to 10 mg/kg, sc; assay type: functional, organism-based; design: dose 10 mg/kg
Summary of the method: (§4)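 Male albino mice (30–35 g) received a unilateral caudate-putamen electrolesion (1.5 mA, 15 s) and 14 days of recovery. Only mice circling ≥7 ipsilateral revolutions/2 min after apomorphine HCl 1.0 mg/kg sc were kept, with a further 7 days of recovery. After sc dosing, complete revolutions in one direction were counted manually. Lesion sites were verified afterwards.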

Mus musculus [6] = assay: Dopaminergic activity in albino mouse assessed as stereotyped behavior characterized by sniffing and biting at up to 10 mg/kg, sc; assay type: functional, organism-based; design: dose 10 mg/kg
Summary of the method: (§5)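 Male albino mice (20–25 g, N = 10) were dosed sc in water containing 0.1% sodium metabisulfite and scored for stereotyped sniffing and biting. Dose range runs from the threshold dose to the dose giving maximal response, in mg/kg sc.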

Rattus norvegicus [7] = assay: Dopaminergic activity in Sprague-Dawley rat assessed as stereotypic behavior administered into caudate-putamen measured up to 25 ug from 5 to 15 mins to persisted up to 3 hrs; assay type: functional, organism-based; summary of the method: as §1
Rattus norvegicus [8] = assay: Dopaminergic activity in Sprague-Dawley rat assessed as stereotyped behavior characterized by continous sniffing up to 12.5 to 50 ug administered into nucleus accumbens; assay type: functional, organism-based; summary of the method: as §1
Rattus norvegicus [9] = assay: Dopaminergic activity in Sprague-Dawley rat assessed as hyperactivity up to 6.25 to 50 ug administered into nucleus accumbens; assay type: functional, organism-based; summary of the method: as §1
Rattus norvegicus [10] = assay: Dopaminergic activity in Sprague-Dawley rat assessed as hyperactivity up to 25 ug administered into caudate-putamen; assay type: functional, organism-based; summary of the method: as §1
Mus musculus [11] = assay: Dopaminergic activity in albino mouse assessed as induction of ipsilateral circling behavior at 0.05 to 0.5 mg/kg, sc after 120 mins; assay type: functional, organism-based; summary of the method: as §4
Mus musculus [12] = assay: Dopaminergic activity in albino mouse assessed as stereotyped behavior characterized by sniffing and biting at 0.05 to 1 mg/kg, sc; assay type: functional, organism-based; summary of the method: as §5
Rattus norvegicus [13] = assay: Dopaminergic activity in Sprague-Dawley rat assessed as hyperactivity behavior administered into nucleus caudate-putamen measured up to 25 ug from 30 to 45 mins to persisted up to 5 to 6 hrs; assay type: functional, organism-based; summary of the method: as §1
[14] = Induction of pecking activity in pigeons assessed as counts for 1 hr relative to apomorphine; assay type: functional, Columbidae
Summary of the method: (§6)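 Pigeons were dosed im, with doses spaced at 0.3 log intervals, and pecks were counted over 1 h. Pecking after 1.63 µmol apomorphine hydrochloride was taken as the 100% response.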

Rattus norvegicus [15] = assay: Dopaminergic activity in Sprague-Dawley rat assessed as stereotypic behavior administered into caudate-putamen measured up to 25 ug from 5 to 15 mins to persisted up to 5 to 6 hrs; assay type: functional, organism-based; summary of the method: as §1
Rattus norvegicus [16] = assay: Dopaminergic activity in Sprague-Dawley rat assessed as stereotyped behavior characterized by sniffing and biting at 0.025 to 0.05 mg/kg, sc; assay type: functional, organism-based; summary of the method: as §2
Felis catus = assay: Inhibition of electrical-stimulation of postganglionic cardioaccelerator nerve in iv dosed cat; assay type: functional; conditions: read-out: ID50 (the source's name)
Summary of the method: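 Cats were anaesthetised with sodium pentobarbital 30 mg/kg and ventilated. The right postganglionic cardioaccelerator nerves were stimulated with bipolar electrodes (2 Hz, 5 ms pulses, supramaximal voltage, 20–30 s trains), and heart rate was read by cardiotachometer. Doses were spaced at 0.48 log intervals, and the dose inhibiting positive chronotropic responses by 50% was calculated.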

Mus musculus [17] = assay: Dopaminergic activity in albino mouse assessed as induction of climbing behavior at 0.1 to 0.5 mg/kg, sc after 120 mins; assay type: functional, organism-based; summary of the method: as §3
Mus musculus [18] = assay: Dopaminergic activity in albino mouse assessed as induction of climbing behavior at 0.5 mg/kg, sc up to 30 mins; assay type: functional; conditions: route subcutaneous; summary of the method: as §3
Rattus norvegicus [19] = assay: Dopaminergic activity in Sprague-Dawley rat assessed as stereotyped behavior characterized by continous sniffing up to 25 ug administered into caudate-putamen; assay type: functional, organism-based; summary of the method: as §1
Mus musculus [20] = assay: Dopaminergic activity in sc dosed albino mouse assessed as induction of ipsilateral circling behavior; assay type: functional, organism-based; summary of the method: as §4
Mus musculus [21] = assay: Dopaminergic activity in albino mouse assessed as induction of ipsilateral circling behavior at 0.05 to 0.5 mg/kg, sc; assay type: functional, organism-based; summary of the method: as §4
Rattus norvegicus [22] = assay: Dopaminergic activity in Sprague-Dawley rat assessed as locomotor and stereotypic behavior administered into nucleus accumbens measured up to 25 ug from 5 to 15 mins to persisted up to 5 to 6 hrs; assay type: functional, organism-based; summary of the method: as §1
Mus musculus [23] = assay: Dopaminergic activity in albino mouse assessed as induction of climbing behavior at 0.1 to 0.5 mg/kg, sc; assay type: functional, organism-based; summary of the method: as §3
Rattus norvegicus [24] = assay: Dopaminergic activity in Sprague-Dawley rat assessed as stereotyped behavior characterized by periodic biting associated with sniffing administered into nucleus accumbens; assay type: functional, organism-based; summary of the method: as §1
[25] = Induction of pecking activity in pigeons assessed as counts for 1 hr; assay type: functional; conditions: Columbidae; summary of the method: as §6
Canis familiaris [26] = assay: Emetic activity in sc dosed dogs assessed as frequency of vomiting for 1 hr; assay type: functional; conditions: Canis lupus familiaris
Summary of the method: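 At least five dogs per compound were dosed sc, with doses spaced at 0.3 log intervals. Vomiting frequency was recorded over 1 h.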

Rattus norvegicus [27] = assay: Dopaminergic activity in Sprague-Dawley rat assessed as stereotyped behavior characterized by sniffing and biting at 1 to 10 mg/kg, sc; assay type: functional, organism-based; summary of the method: as §2
Mus musculus [28] = assay: Dopaminergic activity in albino mouse assessed as stereotyped behavior characterized by sniffing and biting at 1 to 2 mg/kg, sc; assay type: functional, organism-based; summary of the method: as §5
Mus musculus [29] = assay: Dopaminergic activity in albino mouse assessed as induction of climbing behavior at 0.025 to 1 mg/kg, sc after 120 mins; assay type: functional, organism-based; summary of the method: as §3
Mus musculus [30] = assay: Dopaminergic activity in albino mouse assessed as induction of climbing behavior at 0.025 to 1 mg/kg, sc; assay type: functional, organism-based; summary of the method: as §3
Rattus norvegicus [31] = assay: Dopaminergic activity in Sprague-Dawley rat assessed as biting behavior up to 50 ug administered into nucleus accumbens; assay type: functional, organism-based; summary of the method: as §1
Mus musculus [32] = assay: Dopaminergic activity in albino mouse assessed as induction of ipsilateral circling behavior at 0.5 to 2 mg/kg, sc; assay type: functional, organism-based; summary of the method: as §4
Mus musculus [33] = assay: Dopaminergic activity in albino mouse assessed as induction of ipsilateral circling behavior at 0.5 to 2 mg/kg, sc after 120 mins; assay type: functional, organism-based; summary of the method: as §4
Rattus norvegicus [34] = assay: Dopaminergic activity in Sprague-Dawley rat assessed as stereotyped behavior characterized by sniffing and biting at 0.5 to 2 mg/kg, sc; assay type: functional, organism-based
Summary of the method: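 Male Sprague-Dawley rats in groups of 10 received agents sc, dissolved in distilled water containing 0.1% sodium metabisulfite, and were scored for stereotyped sniffing and biting. Testing ran 08:00-18:00 h in sound-proofed rooms at 21 ± 2 °C. The reported range runs from the threshold dose to the dose producing the maximum attainable response, in mg/kg sc.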

Mus musculus [35] = assay: Dopaminergic activity in albino mouse assessed as stereotyped behavior characterized by sniffing and biting at 1.5 to 4 mg/kg, sc; assay type: functional, organism-based
Mus musculus [36] = assay: Dopaminergic activity in albino mouse assessed as induction of climbing behavior at 0.5 to 1.5 mg/kg, sc; assay type: functional, organism-based
Summary of the method: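 Male albino mice (20-25 g, N = 10) received agents sc in water with 0.1% sodium metabisulfite. They were placed in perspex cages lined with wire mesh and counted as climbing when holding the wire with all four paws. Read-outs were climbing index (% time climbing in the 30 min after the first climb) and maximum single-climb time. Range given is threshold to maximal dose.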

Mus musculus [37] = assay: Dopaminergic activity in albino mouse assessed as induction of ipsilateral circling behavior at 0.25 to 1 mg/kg, sc; assay type: functional, organism-based
Summary of the method: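 Mice received a unilateral caudate-putamen electrolesion (1.5 mA, 15 s). After 14 days they were screened with apomorphine HCl 1.0 mg/kg sc, and animals circling ≥7 ipsilateral revolutions/2 min were kept. After 7 days' recovery, agents were given sc and complete one-direction revolutions were counted manually. Lesion sites were verified histologically. Range given is threshold to maximal dose.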

SMILES	Activity (Rattus norvegicus [1])	Activity (Rattus norvegicus [2])	Activity (Mus musculus [3])	fold change (FC) (Canis familiaris [4])	Activity (Mus musculus [5])	Activity (Mus musculus [6])	Activity (Rattus norvegicus [7])	Activity (Rattus norvegicus [8])	Activity (Rattus norvegicus [9])	Activity (Rattus norvegicus [10])	Activity (Rattus norvegicus [13])	Activity (Rattus norvegicus [15])	ED50 (Felis catus)	Activity (Rattus norvegicus [19])	also measured
CCN1CCC[C@@H]2c3ccc(O)c(O)c3CC[C@@H]21 (relative stereo)	Active	inactive	inactive	0.053	inactive	inactive	Active	Active	Active	Active					
CCCN1CCC[C@@H]2c3ccc(O)c(O)c3CC[C@H]21 (relative stereo)				2.7					Active	Active	Active	Active	0.0003 µmol/kg	Active	Activity (Mus musculus [11]): Active; Activity (Mus musculus [12]): Active; fold change (FC) [14]: 0.32; Activity (Rattus norvegicus [16]): Active; Activity (Mus musculus [17]): Active; Activity (Mus musculus [18]): >90%; Activity (Mus musculus [20]): Dose-dependent effect; Activity (Mus musculus [21]): Active; Activity (Rattus norvegicus [22]): Active; Activity (Mus musculus [23]): Active; Activity (Rattus norvegicus [24]): Active
CN1CCc2cccc3c2[C@H]1Cc1ccc(O)c(O)c1-3 [APOMORPHINE HYDROCHLORIDE]															ED50 [25]: 0.77 µmol/kg; ED50 (Canis familiaris [26]): 0.14 µmol/kg
CN1CCc2cccc3c2[C@H]1Cc1ccc(O)c(O)c1-3 [APOMORPHINE]													0.019 µmol/kg		
Oc1ccc2c(c1O)CC[C@H]1NCCC[C@H]21 (relative stereo)	Active		inactive	4.5	inactive	inactive	Active	inactive	inactive	Active			0.0007 µmol/kg	Active	Activity (Rattus norvegicus [27]): Active
CCN1CCC[C@@H]2c3ccc(O)c(O)c3CC[C@H]21 (relative stereo)				4.9					inactive	Active	Active	Active	0.0005 µmol/kg	Active	Activity (Mus musculus [28]): Active; Activity (Mus musculus [29]): Active; Activity (Mus musculus [30]): Active; fold change (FC) [14]: 0.39; Activity (Rattus norvegicus [31]): Active; Activity (Rattus norvegicus [16]): Active; Activity (Mus musculus [32]): Active; Activity (Mus musculus [33]): Active; Activity (Mus musculus [20]): Dose-dependent effect
NCCc1ccc(O)c(O)c1								Active	Active		Active	Active			Activity (Rattus norvegicus [31]): inactive
CN1CCc2cccc3c2[C@H]1Cc1ccc(O)c(O)c1-3															Activity (Rattus norvegicus [34]): Active; Activity (Mus musculus [35]): Active; Activity (Mus musculus [36]): Active; Activity (Mus musculus [37]): Active
Oc1ccc2c(c1O)CC[C@@H]1NCCC[C@H]21 (relative stereo)	Active	inactive	inactive	0.024	inactive	inactive	Active	inactive	inactive	inactive			0.027 µmol/kg	inactive	
CCCN1CCC[C@@H]2c3ccc(O)c(O)c3CC[C@@H]21 (relative stereo)	Active	inactive	inactive		inactive	inactive	Active	inactive	inactive	inactive				inactive	
